Source: PubChem BioAssay
Results filed as inconclusive are left out.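 Rule for the calls, unless noted: active = inhibition over a set limit, the all-compound mean plus 3 SD, in both replicate runs; inconclusive = over that limit in just one replicate run; inactive = at or under that limit in both runs.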

How the values were obtained:
[1] = S. cerevisiae growth inhibition in permissive medium (OD615), pilot counter-assay for S. cerevisiae lifespan shortening project, permissive growth control (AID 705;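 active = growth inhibition above 25% in both replicates, a cutoff set 3 SD above the mean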); settings: OD615, 24 h, at 10 µM, active compounds read high
How it was run: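 System – S. cerevisiae with engineered DeaD lifespan system · Buffer or medium – SC raffinose/galactose permissive medium · Schedule – cells pre-grown 4 h, then 24 h compound exposure, 30 °C humidified · Technique – culture turbidity as optical density at 615 nm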

[2] = S. cerevisiae growth inhibition in restrictive medium, OD615, pilot screen, restrictive growth control, yeast lifespan reduction project (AID 706;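 active = growth inhibition above a set limit, 3 SD over mean compound inhibition, in both replicates, cut at about 43% in these data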;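 note: modified DeaD lifespan yeast strain shifted to restrictive glucose medium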); settings: OD615, 48 h, at 10 µM, active compounds read high
How it was run: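 Material: engineered S. cerevisiae DeaD strain / Medium: glucose-based CSMM-D restrictive medium / Compound: single dose of 10 µM compound final, 0.25% DMSO / Timing: 4 h pre-incubation, 48 h exposure at 30 °C / Technique: OD615 absorbance reading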

[3] = doxorubicin toxicity protection in MRP-1 cells – H69AR cells, CellTiter-Glo, duplicate, MRP-1 activator project, pilot screen (AID 807;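 active = viability increase at or above a cutoff of the median across tested compounds plus 3 SD, cut at about 8.5% in these data, passing the limit was not always enough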;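 note: compound pretreatment 18-22 h then 72 h combined with doxorubicin; 0% = doxorubicin alone and 100% = vehicle without doxorubicin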); settings: H69AR viability with doxorubicin, CellTiter-Glo luminescence; at 10 µM; active compounds read high
[4] = viability of HCT116 without oncogenic beta-catenin – human colon tumor cells, pilot screen (AID 823;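 active = cell viability at or below a set limit in both duplicate runs, the limit being the all-compound median minus 4 SD, cut at about 23% in these data, passing the limit was not always enough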;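 note: 0% = wells killed by 20 µM Hyamine and 100% = untreated DMSO cell wells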); settings: HCT116 beta-catenin knockout viability, CellTiter-Glo, 60 h; at 10 µM; active compounds read low
[5] = viability of PTEN-null HCT116 cells – cell-based, HCT116 clonal line, CellTiter-Glo, pilot screen (AID 824;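 active = viability at or below 27.92% in each of two runs, the all-compound median minus 4 SD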;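 note: 0% = 20 µM Hyamine control and 100% = vehicle cell control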); settings: HCT116 PTEN-deleted viability, 60 h, at 10 µM, active compounds read low
[6] = RAM pathway blockade in budding yeast – dse1pr::URA3 reporter, 5-FOA selection, pilot screen (AID 869);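 note: 0% = DMSO wells with no growth and 100% = 10 µM 1-NA-PP1 with full growth; RAM network block rescues cells from 5-FOA so hits raise OD615 growth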; settings: S. cerevisiae dse1pr::URA3 5-FOA growth, OD615, 2 d; at 10 µM; active compounds read high; strain carries analog-sensitive mutant Cbk1 kinase
[7] = RAM signaling pathway blockade in yeast – S. cerevisiae, Pdr1DBD-CYC8 efflux-inhibited sensitized strain, primary screen (AID 1298;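 active = RAM network inhibition above 8.4% in each of two replicates, 3 SD over the compound average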;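 note: 0% = DMSO untreated cells without growth and 100% = 10 µM 1-NA-PP1 full growth; higher means more yeast growth rescued from 5-FOA killing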); settings: S. cerevisiae cbk1-as DSE1-URA3 strain, 5-FOA growth OD615, 2 d; at 50 µM; active compounds read high

CCCCN(C)CCC(=O)Nc1ccc(OC)cc1OC
inactive: growth inhibition [1] -0.81% | growth inhibition [2] -1.21% | viability increase [3] -3.73% | viability [4] 88.5% | viability [5] 86.4% | inhibition [6] 2.29% | RAM network inhibition [7] -1.48%

C=CCSc1nc2c(c(=O)[nH]1)C(C(C)C)C(C#N)=C(N)O2 (stereo not drawn)
inactive: growth inhibition [1] 0.845% | growth inhibition [2] 1.47% | viability increase [3] -2.3% | viability [4] 101% | viability [5] 101% | inhibition [6] 1.75% | RAM network inhibition [7] 1.88%

COc1ccc(N(CC(=O)N2CCN(C)CC2)S(=O)(=O)c2ccccc2)cc1OC
inactive: growth inhibition [1] -16.8% | growth inhibition [2] -19.4% | viability increase [3] -1.07% | viability [4] 104% | viability [5] 91.8% | inhibition [6] 0.195% | RAM network inhibition [7] 1.1%

CC1CCCCN1CCNC(=O)c1cc2c(-c3ccccc3F)nn(C)c2s1 (stereo not drawn)
inactive: growth inhibition [1] -3.09% | growth inhibition [2] 0.025% | viability increase [3] -6.73% | viability [4] 48% | viability [5] 59.6% | inhibition [6] 0.095% | RAM network inhibition [7] 5.89%

COc1ccc(-c2cc(C(F)(F)F)nc(N3CCN(C)CC3)n2)cc1
inactive: growth inhibition [1] 1.48% | growth inhibition [2] -4.37% | viability increase [3] -5.32% | viability [4] 33.7% | viability [5] 42.9% | inhibition [6] 1.43% | RAM network inhibition [7] 4.04%

Nc1ccc(OCc2ccccc2)cc1
inactive: growth inhibition [1] -14.4% | growth inhibition [2] -9.93% | viability increase [3] -4.17% | viability [4] 98.7% | viability [5] 89.4% | inhibition [6] 1.9% | RAM network inhibition [7] 5.27%

COCCCNC(=O)Cn1ncc2ccsc2c1=O
inactive: growth inhibition [1] -4.86% | growth inhibition [2] 3.33% | viability increase [3] 1.3% | viability [4] 107% | viability [5] 101% | inhibition [6] -0.05% | RAM network inhibition [7] -0.97%

CCOC(=O)c1c(C)[nH]c(C(=O)CSc2nnnn2-c2ccccc2)c1C
inactive: growth inhibition [1] -7.16% | growth inhibition [2] -0.165% | viability increase [3] -1.88% | viability [4] 100% | viability [5] 93.4% | inhibition [6] 2.31% | RAM network inhibition [7] 1.57%

CCOc1ccc(Nc2ncnc3c2cnn3-c2ccccc2)cc1
inactive: growth inhibition [1] -3.8% | growth inhibition [2] 3.48% | viability increase [3] 2.06% | viability [4] 106% | viability [5] 108% | inhibition [6] 1.29% | RAM network inhibition [7] 2.91%

CCc1nnc(NC(=O)CSc2nccn2-c2cc(C)cc(C)c2)s1
inactive: growth inhibition [1] 3.21% | growth inhibition [2] 23% | viability increase [3] -6.31% | viability [4] 86.2% | viability [5] 75.8% | inhibition [6] 0.195% | RAM network inhibition [7] -1.37%

CCOc1ccc(NC(=O)CCS(=O)(=O)c2cccc3nsnc23)cc1
inactive: growth inhibition [1] -1.9% | growth inhibition [2] -3.6% | viability increase [3] -3.08% | viability [4] 101% | viability [5] 93.7% | inhibition [6] 1.31% | RAM network inhibition [7] 2.36%

O=S(=O)(NCc1ccc2c(c1)OCO2)c1cnc[nH]1
inactive: growth inhibition [1] -5.07% | growth inhibition [2] 0.305% | viability increase [3] 1.17% | viability [4] 107% | viability [5] 106% | inhibition [6] 0.885% | RAM network inhibition [7] 0.72%

COc1ccc(Cl)cc1NC(=O)CSc1nnc(Cn2c(=O)sc3ccccc32)n1C
inactive: growth inhibition [1] -8.82% | growth inhibition [2] -14.1% | viability increase [3] -2.64% | viability [4] 96.6% | viability [5] 95.6% | inhibition [6] 4.87% | RAM network inhibition [7] 7.45%

CCOc1ccc(N(CC(=O)N2CCN(c3ccccc3)CC2)S(=O)(=O)c2c(C)noc2C)cc1
inactive: growth inhibition [1] 1.67% | growth inhibition [2] -1.08% | viability increase [3] -5.76% | viability [4] 76.4% | viability [5] 67.7% | inhibition [6] 1.49% | RAM network inhibition [7] 1.85%

CCN1CCN(c2ncnc3c2sc2nc(N4CCOCC4)c4c(c23)CCC4)CC1
inactive: growth inhibition [1] -5.5% | growth inhibition [2] -14.1% | viability increase [3] -4.51% | viability [4] 85.1% | viability [5] 86.3% | inhibition [6] 0.195% | RAM network inhibition [7] 5.27%

Cc1nn2c(=O)cc(CSc3nc4ccccc4[nH]3)nc2s1
inactive: growth inhibition [1] -3.92% | growth inhibition [2] 2.41% | viability increase [3] -2.31% | viability [4] 103% | viability [5] 103% | inhibition [6] 1.35% | RAM network inhibition [7] 0.17%

CCNc1nc(OCCNS(=O)(=O)c2cc(C)ccc2C)nc(N(C)C)n1
inactive: growth inhibition [1] -7.45% | growth inhibition [2] -11.1% | viability increase [3] -0.92% | viability [4] 78.7% | viability [5] 78.8% | inhibition [6] 0.025% | RAM network inhibition [7] -0.63%

Cc1nnc(Sc2nc3c(c(=O)[nH]c(=O)n3C)n2Cc2ccccc2)s1
inactive: growth inhibition [1] -11.6% | growth inhibition [2] -12.4% | viability increase [3] -0.33% | viability [4] 101% | viability [5] 103% | inhibition [6] 1.61% | RAM network inhibition [7] 0.73%

O=C1CC(C(=O)N2CCN(c3ccc(F)cc3)CC2)CN1CCc1ccccc1 (stereo not drawn)
inactive: growth inhibition [1] -1.65% | growth inhibition [2] 5.89% | viability increase [3] -2.3% | viability [4] 99.2% | viability [5] 92.6% | inhibition [6] -0.23% | RAM network inhibition [7] 1.03%

COc1ccc(C(=O)Nc2ccc3oc(-c4cccc(F)c4)nc3c2)cc1OC
inactive: growth inhibition [1] -9.88% | growth inhibition [2] -5.71% | viability increase [3] -2.46% | viability [4] 95.1% | viability [5] 90.3% | inhibition [6] 3.53% | RAM network inhibition [7] 3.33%

CCOc1ccc2[nH]c(C)c(CN(C)C)c(=O)c2c1
inactive: growth inhibition [1] 1.46% | growth inhibition [2] 9.84% | viability increase [3] -1.41% | viability [4] 99.4% | viability [5] 95.1% | inhibition [6] -0.27% | RAM network inhibition [7] 4.03%

CCOC(=O)CCCSc1nc2sc(C)c(C)c2c(=O)[nH]1
inactive: growth inhibition [1] -12.1% | growth inhibition [2] -15.5% | viability increase [3] -0.74% | viability [4] 102% | viability [5] 98.5% | inhibition [6] 3.01% | RAM network inhibition [7] 3.95%

COC(=O)C1=C(C)Nc2nc(-c3ccccc3)nn2C1c1ccc(C)o1 (stereo not drawn)
inactive: growth inhibition [1] -4.19% | growth inhibition [2] 12.3% | viability increase [3] -4.23% | viability [4] 78.3% | viability [5] 76.1% | inhibition [6] 2.19% | RAM network inhibition [7] 1.2%

N#Cc1ccc(Oc2cccnc2)cc1C#N
inactive: growth inhibition [1] -13.5% | growth inhibition [2] -20.4% | viability increase [3] -0.76% | viability [4] 100% | viability [5] 97.5% | inhibition [6] 1.49% | RAM network inhibition [7] 2.79%
